The values that follow come from ChEMBL document CHEMBL1142365, “Synthesis and evaluation of stilbenylbenzoxazole and stilbenylbenzothiazole derivatives for detecting beta-amyloid fibrils” (Bioorg Med Chem Lett, 2008).

The nature of the assay: Displacement of [125I]TZDM from beta amyloid protein 42. The essentials:
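Competition binding against [125I]TZDM on pre-formed Ab42 aggregates. Mixtures incubated 3 h at room temperature. Bound and free radioligand separated by vacuum filtration through GF/B filters, then two washes with 10% EtOH at room temperature. Filter-bound radioactivity counted by gamma counter. Ki obtained by nonlinear regression of the inhibition data.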
In the case of `Nc1ccc(/C=C/c2ccc(-c3nc4ccc(OCCF)cc4s3)cc2)cc1`, affinity was put at a Ki of 590 pM. `CN(C)c1ccc(/C=C/c2ccc(-c3nc4cc(OCCCF)ccc4o3)cc2)cc1`: affinity was put at a Ki of 470 pM. `CN(C)c1ccc(/C=C/c2ccc(-c3nc4ccc(OCCF)cc4o3)cc2)cc1`: affinity was put at a Ki of 450 pM. `CN(C)c1ccc(/C=C/c2ccc(-c3nc4cc(OCCF)ccc4o3)cc2)cc1`: affinity was put at a Ki of 440 pM. In turn, `CNc1ccc(/C=C/c2ccc(-c3nc4ccc(OCCCF)cc4o3)cc2)cc1` registered a Ki of 680 pM. Against the preceding compound, the Ki is about 1.5-fold higher.

The compound `CNc1ccc(/C=C/c2ccc(-c3nc4ccc(OCCF)cc4s3)cc2)cc1` showed a Ki of 520 pM. As for `CNc1ccc(/C=C/c2ccc(-c3nc4cc(OCCF)ccc4o3)cc2)cc1`, the figure is 740 pM; as for `[11CH3]Nc1ccc(-c2nc3ccc(O)cc3s2)cc1` [PITTSBURGH COMPOUND B], 770 pM. As for `Nc1ccc(/C=C/c2ccc(-c3nc4ccc(OCCF)cc4o3)cc2)cc1`, the affinity corresponds to a Ki of 470 pM.

As for `CNc1ccc(/C=C/c2ccc(-c3nc4cc(OCCCF)ccc4o3)cc2)cc1`, the affinity, expressed as Ki, was 450 pM. This Ki and that of the compound before are within 1.5-fold of each other. Compound `CNc1ccc(/C=C/c2ccc(-c3nc4ccc(OCCF)cc4o3)cc2)cc1` returned a Ki of 500 pM. The Ki values of the last two compounds are within 1.5-fold of each other. Regarding `Nc1ccc(/C=C/c2ccc(-c3nc4cc(OCCF)ccc4o3)cc2)cc1`, affinity was put at a Ki of 320 pM. In the case of `Nc1ccc(/C=C/c2ccc(-c3nc4ccc(OCCCF)cc4o3)cc2)cc1`, the Ki is 590 pM. As to `Nc1ccc(/C=C/c2ccc(-c3nc4ccc(OCCCF)cc4s3)cc2)cc1`, the Ki was 550 pM. In turn, `CNc1ccc(/C=C/c2ccc(-c3nc4cc(OCCCF)ccc4s3)cc2)cc1` yielded a Ki of 380 pM. This Ki and that of the compound before are within 1.5-fold of each other. For the compound `Nc1ccc(/C=C/c2ccc(-c3nc4cc(OCCF)ccc4s3)cc2)cc1`, the Ki was found to be 410 pM.

On to `Nc1ccc(/C=C/c2ccc(-c3nc4cc(OCCCF)ccc4s3)cc2)cc1`, for which the affinity corresponds to a Ki of 420 pM. The compound `CN(C)c1ccc(/C=C/c2ccc(-c3nc4ccc(OCCCF)cc4o3)cc2)cc1` showed a Ki of 460 pM.

In turn, `CN(C)c1ccc(/C=C/c2ccc(-c3nc4cc(OCCCF)ccc4s3)cc2)cc1` yielded a Ki of 490 pM. In the case of `CN(C)c1ccc(/C=C/c2ccc(-c3nc4ccc(OCCF)cc4s3)cc2)cc1`, the affinity corresponds to a Ki of 570 pM. `CN(C)c1ccc(/C=C/c2ccc(-c3nc4ccc(OCCCF)cc4s3)cc2)cc1` yielded a Ki of 120 pM. `CNc1ccc(/C=C/c2ccc(-c3nc4ccc(OCCCF)cc4s3)cc2)cc1` yielded a Ki of 480 pM. Compound `Nc1ccc(/C=C/c2ccc(-c3nc4cc(OCCCF)ccc4o3)cc2)cc1` displayed a Ki of 450 pM.

With `CN(C)c1ccc(/C=C/c2ccc(-c3nc4cc(OCCF)ccc4s3)cc2)cc1`, affinity was put at a Ki of 350 pM. As to `CNc1ccc(/C=C/c2ccc(-c3nc4cc(OCCF)ccc4s3)cc2)cc1`, affinity was put at a Ki of 100 pM.
